In ChEMBL document CHEMBL4152356, “Amphipathic sulfonamidobenzamides mimicking small antimicrobial marine natural products; investigation of antibacterial and anti-biofilm activity against antibiotic resistant clinical isolates” (Bioorg Med Chem, 2018):
Calls of active or inactive are those of the source.

Experiments:
[1] = system: Staphylococcus epidermidis; experiment: Antibacterial activity against methicillin resistant Staphylococcus epidermidis RP62A ATCC 35984/CCUG 31568 after 48 hrs by microdilution method; format: functional; conditions: RP62A ATCC 35984/CCUG 31568, 48 h
Outline: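 Broth microdilution (modified CLSI M07-A9) against the MRSE reference strain. Inoculum of about 2.5-3 × 10^4 cells/ml in Mueller-Hinton broth mixed 1:1 with serial compound dilutions; final DMSO ≤1%. Incubated 35 °C, 48 h.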

Bacillus subtilis [2] = experiment: Antibacterial activity against Bacillus subtilis 168 ATCC 23857 after 48 hrs by microdilution method; format: functional; conditions: subsp. subtilis str. 168 ATCC 23857, 48 h
Outline: (§1)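 Broth microdilution (CLSI M07-A9, modified) in Mueller-Hinton broth; inoculum about 2.5-3 × 10^4 cells/ml mixed 1:1 with serial compound dilutions. Stock solutions in up to 100% DMSO, final DMSO ≤1%. Incubated 35 °C for 48 h.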

[3] = system: Corynebacterium glutamicum; experiment: Antibacterial activity against Corynebacterium glutamicum ATCC 13032 after 48 hrs by microdilution method; format: functional; conditions: ATCC 13032, 48 h; outline: as §1
[4] = Selectivity index, ratio of EC50 for human RBC to MIC for methicillin resistant Staphylococcus epidermidis RP62A ATCC 35984/CCUG 31568; format: toxicity; conditions: human red blood cells (RBC), read-out: Selectivity Index
Outline: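 SI = hemolytic EC50 / MRSE MIC. Hemolysis: washed human RBCs (heparinized blood, healthy adult donor) at 10% in PBS pH 7.4, mixed 9:1 with serial compound dilutions, 37 °C for 1 h. 0.05% Triton X-100 set 100% lysis, 0.5% DMSO set baseline. MIC from MHB microdilution, 35 °C, […].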

Staphylococcus aureus = experiment: Antibacterial activity against Staphylococcus aureus clinical isolates after 24 hrs by microdilution method; format: functional
Outline: (§2)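 Clinical isolate screen by broth microdilution with about 1-1.2 × 10^6 cells/ml and 24 h incubation. MIC is the lowest concentration with no growth. For isolate collections, MIC90 is the MIC inhibiting ≥90% of isolates. Multidrug resistance was defined as resistance to at least […] antimicrobial class.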

Escherichia coli [5] = experiment: Antibacterial activity against Escherichia coli clinical isolates after 24 hrs by microdilution method; format: functional; outline: as §2
Enterococcus faecium = experiment: Antibacterial activity against vancomycin resistant Enterococcus faecium 50,901,530 clinical isolate after 24 hrs by microdilution method; format: functional; conditions: Enterococcus faecium, 50,901,530, 24 h
Outline: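 Broth microdilution in Mueller-Hinton broth (modified CLSI M07-A9), clinical isolates at about 1-1.2 × 10^6 cells/ml. Inoculum mixed 1:1 with serial compound dilutions; stocks made in up to 100% DMSO, final DMSO ≤1%. Incubated 24 h.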

Escherichia coli [6] = experiment: Antibacterial activity against Verona integron-encoded metallo-beta-lactamase 29-producing Escherichia coli 50,639,799 clinical isolate after 24 hrs by microdilution method; format: functional; conditions: Escherichia coli, 50,639,799, 24 h; outline: as §2
Pseudomonas aeruginosa [7] = experiment: Antibacterial activity against imipenem 14-type carbapenemase-producing Pseudomonas aeruginosa K4424 clinical isolate after 24 hrs by microdilution method; format: functional; conditions: K4424, 24 h; outline: as §2
Pseudomonas aeruginosa [8] = experiment: Antibacterial activity against Verona integron-encoded metallo-beta-lactamase-producing Pseudomonas aeruginosa 50,692,520 clinical isolate after 24 hrs by microdilution method; format: functional; conditions: Pseudomonas aeruginosa, 50,692,520, 24 h; outline: as §2
Klebsiella pneumoniae = experiment: Antibacterial activity against oxacillinase 245-producing Klebsiella pneumoniae 50,625,602 clinical isolate after 24 hrs by microdilution method; format: functional; conditions: Klebsiella pneumoniae, 50,625,602, 24 h; outline: as §2
[9] = system: Staphylococcus epidermidis; experiment: Antibiofilm activity against Staphylococcus epidermidis RP62A ATCC 35984/CCUG 31568 incubated for 24 +/- 2 hrs by crystal violet staining based assay; format: functional
Outline: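 Mature S. epidermidis RP62A biofilms: filtered overnight TSB culture adjusted to 2 McFarland, diluted in TSB with 1% glucose to about 6 × 10^6 CFU/ml, grown 24 ± 2 h at 37 °C static, then PBS-washed. Compounds in 50% TSBglu added for 24 ± 2 h at 37 °C. Biomass given as % of untreated control; ≥90% eradication threshold. Compounds tested at 2x, 5x and 10x MIC, 4-8 parallels on 2-3 plates, highest and lowest values excluded.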

Bacillus subtilis [10] = experiment: Induction of membrane disruption in Bacillus subtilis 168 expressing luciferase at 4 ug/ml […] by luminescence assay; format: functional, organism-based; conditions: subsp. subtilis str. 168

SMILES	MIC [1] [µg/mL]	MIC (Bacillus subtilis [2]) [µg/mL]	MIC [3] [µg/mL]	selectivity ratio [4]	MIC (Staphylococcus aureus) [µg/mL]	MIC (Escherichia coli [5]) [µg/mL]	MIC (Enterococcus faecium) [µg/mL]	MIC (Escherichia coli [6]) [µg/mL]	MIC (Pseudomonas aeruginosa [7]) [µg/mL]	MIC (Pseudomonas aeruginosa [8]) [µg/mL]	MIC (Klebsiella pneumoniae) [µg/mL]	MBIC=>90 [9] [µg/mL]	Activity (Bacillus subtilis [10])
CC(C)(C)c1cc(C(C)(C)C)cc(S(=O)(=O)Nc2cc3ccccc3cc2C(=O)NCCNC(=N)N)c1.Cl	4	4	2	6	4	8	8	≥ 32	> 64	≥ 64	≥ 32	40	
CN(c1ccc(C(=O)NCCCNC(=N)N)cc1)S(=O)(=O)c1cc(C(C)(C)C)cc(C(C)(C)C)c1.Cl	4	4	2	14	4	16	16	32	32	32	≥ 32	40	Active
